Screening results as filed in PubChem BioAssay.
KCNQ1 act: potentiates or activates the human KCNQ1 potassium channel. P51787. CHO-K1 KCNQ1, thallium flux FluxOR fluorescence; hits give high values. B-score at 10 µM. 310,000 compounds, 0.35% hits. AID 2648;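 active = fluorescence ratio B-score, a plate-corrected score, at least three library SD, with initial intensity B-score within 5 SD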
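System: Stable KCNQ1 CHO-K1 line | Incubation: 90 min dye loading and 20 min compound exposure, both at room temperature | Measure: Ratio B score | Medium: Assay buffer for compound exposure, DMSO matched across wells | Compound dosing: Single-concentration screen | Probe or stimulus: K+/Tl+ depolarizing stimulus | Measured by: Kinetic FluxOR fluorescence, 10 s baseline plus 110 s post-stimulus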
KCNK9 block: human KCNK9 channel inhibition; B-score at 10 µM; HEK293 KCNK9, FluxOR thallium flux fluorescence; hits give low values; 310,000 compounds, 1.2% hits; Q9NPC2;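 active = ratio B-score over 3 SD below the library mean, with starting fluorescence within 5 SD of its mean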;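 note: negative B-score means less thallium flux so channel inhibition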
Target sequence (Q9NPC2 whole entry, looked up): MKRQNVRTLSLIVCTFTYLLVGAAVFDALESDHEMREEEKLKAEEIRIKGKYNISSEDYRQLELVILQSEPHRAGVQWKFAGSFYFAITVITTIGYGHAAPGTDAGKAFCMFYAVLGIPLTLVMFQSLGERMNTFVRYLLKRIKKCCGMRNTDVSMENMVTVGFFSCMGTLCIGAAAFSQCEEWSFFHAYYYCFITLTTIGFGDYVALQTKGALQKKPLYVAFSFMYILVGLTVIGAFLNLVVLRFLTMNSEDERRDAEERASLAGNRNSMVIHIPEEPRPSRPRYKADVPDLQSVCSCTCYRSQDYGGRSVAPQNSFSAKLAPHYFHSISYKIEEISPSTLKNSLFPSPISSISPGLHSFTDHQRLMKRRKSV
hERG rescue: shields human hERG channel from block by proarrhythmic agents. Q12809. CHO-hERG, FluxOR thallium flux, dofetilide IC70 present. activation (rescue from dofetilide block), less the hit threshold, % at 10 µM. 310,000 compounds, 0.51% hits. AID 1511;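 active = activation above the mean of controls blocked by dofetilide plus 5 SD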;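 note: thallium influx through hERG after potassium depolarization seen as dye fluorescence rise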
KCNQ1 inh: human KCNQ1 channel inhibition; CHO-K1 KCNQ1, FluxOR thallium flux fluorescence; hits give high values; B-score at 10 µM; 310,000 compounds, 1.3% hits; AID 2642;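 active = compounds whose thallium flux B-score, printed positive for inhibition, exceeds three library SD while starting fluorescence stays within three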;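 note: channel opened by potassium depolarization with thallium stimulus after 20 min compound exposure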
KCNK3 block: human KCNK3 channel inhibition, primary screen; 340,000 compounds, 0.84% hits; B-score at 10 µM; O14649; CHO-KCNK3 thallium flux, FluxOR fluorescence; hits give low values;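 active = B-score under library mean minus 4 SD, starting fluorescence ratio at most library mean plus 5 SD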;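 note: more negative B-score means stronger inhibition of thallium flux through KCNK3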
Kir21 inh: inhibitors of mouse Kir2.1 inward-rectifier potassium channel; B-score at 10 µM; 310,000 compounds, 0.85% hits; AID 1672; HEK293-Kir2.1, FluxOR thallium flux fluorescence; hits give low values;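 active = fluorescence ratio B-score at or below minus 3 SD of library scores, with starting-brightness B-score within 2 SD, cut at about -4.2 in these data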;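 note: channel flux triggered by added potassium and thallium sulfate stimulus; B-score of peak minus minimum fluorescence over baseline after thallium stimulus; more negative B-score means stronger Kir2.1 block with less thallium influx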
Numbers without * were called inactive; i = inactive; / = not tested or not shown. Rows were chosen to be rich in hits. Some 3.7% of all compounds tested hit in one or more screens of this group.

SMILES	KCNQ1 act	KCNK9 block	hERG rescue	KCNQ1 inh	KCNK3 block	Kir21 inh
CCc1ccccc1Nc1nc(N)nc(COC(=O)C2CCN(C(=O)c3ccc(F)cc3)CC2)n1	/	/	/	/	i	/
COc1ccc(CC(=O)N(c2ccccc2)c2nc(C)cs2)cc1	i	i	-10.8	i	i	-5.54*
C=CCn1c(=O)c(C(=O)NCCc2ccccc2)c(O)c2ccccc21	i	i	-3.0	6*	i	-0.42
CCCc1nc2c(s1)CCc1onc(-c3cccc([N+](=O)[O-])c3)c1-2	i	i	-5.3	i	i	-0.83
C/C(=N/NC(=O)C(C)n1nc(C)c([N+](=O)[O-])c1C)c1ccc(OCC(N)=O)cc1 (centres undefined)	i	i	-3.0	i	i	-0.31
CC1CCCC(NC(=O)COC(=O)COc2ccc(C#N)cc2)C1C (centres undefined)	/	/	/	/	i	/
C[C@H]1CN([C@@H](C)CO)C(=O)c2cc(NC(=O)c3ccncc3)ccc2O[C@H]1CN(C)Cc1ccc(C(=O)O)cc1	/	/	/	/	i	/
CCN(CC)CCCCN1c2ccccc2Sc2ccccc21	i	i	-13.9	i	i	-5.8*
O=C(NCc1ccccc1)c1ccc2c(=O)[nH]c3c(C(=O)NCC4CCCO4)sc(=S)n3c2c1 (centres undefined)	i	i	-19.9	8*	i	1.28
Cc1cccc(Nc2c3c(nc4ccccc24)CCC3)c1	i	i	-18.4	i	i	-6.02*
CCC[C@@H]1CCCO[C@@](C(=O)NCc2ccc(S(C)(=O)=O)cc2)(C(F)(F)F)C1	i	i	-3.1	i	i	0.06
COC(=O)c1cc2ccsc2n1Cc1nc(-c2cccc(Cl)c2)oc1C	i	-7.33*	-1.4	i	i	0.17
CC(=O)c1c(C)nn(-c2ccccc2)c1C	i	i	-10.5	i	i	-0.64
Cc1cc(C)cc(NC(=S)N(Cc2ccc(Br)cc2)Cc2ccc(C(=O)O)cc2)c1	i	-7.36*	-31.3	i	i	2.18
Cc1cc(C)nc(/N=C(\N)Nc2ccc(CC(=O)OC(C)C)cc2)n1	10*	i	-9.9	i	i	-2.81
Cc1nn(-c2ccccc2)c(Cl)c1/C=N/NC(=O)c1ccc(CNc2ccccc2)o1	i	i	-8.9	i	i	-0.2
COc1ccc(/C=N/NC(=O)C(=O)/C=C2\NC3(CCCC3)Cc3ccccc32)cc1	i	-6.62*	-6.0	i	i	0.87
CC(C)(C)C1=CC(=O)C(=O)C(C(C)(C)C)=C1	i	-7.41*	-26.9	6*	i	-8.55*
O=[N+]([O-])c1cccc(/C=C/C=N/Nc2nc(N3CCCCC3)nc(N3CCCCC3)n2)c1	i	i	1.4	6*	i	-1.3
COc1cc(C)c(C(C)C)cc1S(=O)(=O)NC1CC(C)(C)NC(C)(C)C1	i	i	5.7*	i	i	-1.52
O=C(NCCc1ccccc1)C(=O)NCC1OCCN1S(=O)(=O)c1cc(F)ccc1F (centres undefined)	i	i	-27.7	i	i	0.08
O=C(NCC1CCCO1)c1ccc2c(c1)N(Cc1ccccc1)CCS2 (centres undefined)	i	i	-11.9	i	i	-0.14
CCc1nonc1NC(=O)COc1ccc(Cl)c(C)c1	i	i	-9.3	6*	i	-0.48
COc1cccc(/C(=N/O)C2CC2c2ccc(Cl)cc2)c1 (centres undefined)	i	i	3.0	i	i	-0.01
O=C(Oc1cccnc1)c1ccco1	i	i	2.8	i	i	0.2
CCCCCCNc1nc(NCc2ccco2)nc(OCC)n1	i	-6.89*	-7.0	i	i	-0.16
O=[N+]([O-])c1c(Nc2ccccn2)cc(Cl)c2nonc12	i	-6.88*	-12.4	11*	i	0.32
CN(C)c1cccc(C(=O)OCC(=O)Nc2ccccc2Sc2ccccc2)c1	i	i	-14.5	6*	i	0.63
CN1CCN(C2=Cc3cc(Cl)ccc3Sc3cc(F)ccc32)CC1	i	i	-31.3	i	i	-1.59
Cc1ccc(OCCNC(=O)c2cc(C(=O)NCCOc3ccc(C)cc3)cc([N+](=O)[O-])c2)cc1	i	i	-3.5	10*	i	1.59
